Among the data in ChEMBL document CHEMBL1122338, “Mutagenicity and chemistry of N-nitroso-N-(p-substituted-benzyl)methylamines” (1983) are Activity values, retold here.

Where “and” joins values, the source holds several entries; their conditions need not be identical. Equal values may be shown once.

Assay [1] concerns S9. Kind of assay: Activity expressed as no. of revertants per plate in strain TA1535 without hamster S9 cells (3 mg/plate) at the dose of 250 ug. It counts as functional, Cricetulus griseus. The method, boiled down:
(§1)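 Ames plate incorporation test in Salmonella TA1535 (base-pair substitution detector), with or without Aroclor 1254-induced hamster S9 mix (3 mg/plate). Doses span a 10-point range of 1–1000 μg/plate. At least two independent dose-response studies, each on duplicate plates; mean revertants per plate reported. Counts are significant when above twice the historical or twice the current control mean, whichever is greater.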

Assay [2] deals with S9. Kind of assay: (§2) Activity expressed as no. of revertants per plate in strain TA1535 with and without hamster S9 cells (3 mg/plate) at the dose of 250 ug. It counts as functional, Cricetulus griseus.
Assay [3] deals with S9. The assay can be described thus: (§3) Activity expressed as no. of revertants per plate in strain TA1535 with and without hamster S9 cells (3 mg/plate) at the dose of 2.5 ug. It counts as functional, Cricetulus griseus.
Assay [4] has as its system S9. Kind of assay: Activity expressed as no. of revertants per plate in strain TA1535 with and without hamster S9 cells (3 mg/plate) at the dose of 100 ug. It counts as functional, Cricetulus griseus.
In the next assay the test system is Salmonella typhimurium. Kind of assay: Activity expressed as no. of revertants per plate in Salmonella Typhimurium TA1535 with and without hamster S9 cells (3 mg/plate) at the dose of 50 ug. It counts as functional, Salmonella enterica subsp. enterica serovar Typhimurium.
Assay [5] deals with S9. The assay can be described thus: (§4) Activity expressed as no. of revertants per plate in strain TA1535 with and without hamster S9 cells (3 mg/plate) at the dose of 1 ug. Format: functional, Cricetulus griseus.
Assay [6] relates to S9. Kind of assay: Activity expressed as no. of revertants per plate in strain TA1535 with and without hamster S9 cells (3 mg/plate) at the dose of 25 ug. Format: functional, Cricetulus griseus.
Assay [7] deals with S9. Kind of assay: Activity expressed as no. of revertants per plate in strain TA1535 without hamster S9 cells (3 mg/plate) at the dose of 50 ug. Format: functional, Cricetulus griseus. The method, boiled down:
as §1

The subject of assay [8] is S9. Kind of assay: (§5) Activity expressed as no. of revertants per plate in strain TA1535 with hamster S9 cells (3 mg/plate). It counts as functional, Cricetulus griseus.
For assay [9], the system named is S9. Kind of assay: (§6) Activity expressed as no. of revertants per plate in strain TA1535 with and without hamster S9 cells (3 mg/plate) at the dose of 5 ug. Format: functional, Cricetulus griseus.
For assay [10], the system named is S9. Kind of assay: (§7) Activity expressed as no. of revertants per plate in strain TA1535 with and without hamster S9 cells (3 mg/plate) at the dose of 10 ug. Format: functional, Cricetulus griseus.
Assay [11] relates to S9. The description is as §7. Format: functional, Cricetulus griseus. The method, boiled down: as §1
This is another data set of the same source.

Assay [12] relates to S9. Described as §5. Format: functional, Cricetulus griseus. The method, boiled down:
as §1
The source holds these as a separate data set.

The subject of assay [13] is S9. Described as §3. Format: functional, Cricetulus griseus. The gist of the method: as §1
The source holds these as a separate data set.

For assay [14], the system named is S9. The assay can be described thus: (§8) Activity expressed as no. of revertants per plate in strain TA1535 with and without hamster S9 cells (3 mg/plate) at the dose of 500 ug. Format: functional, Cricetulus griseus. The gist of the method:
as §1

The subject of assay [15] is S9. The assay is described as §6. It counts as functional, Cricetulus griseus. The method, boiled down: as §1
This is another data set of the same source.

Assay [16] relates to S9. Described as §4. Format: functional, Cricetulus griseus. The gist of the method: as §1
This is another data set of the same source.

Assay [17] has as its system S9. Described as §8. Format: functional, Salmonella enterica subsp. enterica serovar Typhimurium. The gist of the method:
as §1

In assay [18] the test system is S9. Kind of assay: Activity expressed as no. of revertants per plate in strain TA1535 with and without hamster S9 cells (3 mg/plate) at the dose of 1000 ug. It counts as functional, Cricetulus griseus.
Assay [19] relates to S9. The description is as §2. Format: functional, Cricetulus griseus. The gist of the method:
as §1
The source holds these as a separate data set.

Assay [20] has as its system S9. Described as §8. It counts as functional, Cricetulus griseus. This is another data set of the same source.

Consider `COc1ccc(CN(C)N=O)cc1`, for which the Activity is 20 in the assay with S9 [1]; 56 with S9 [2]; 21 and 19 with S9 [3]; 15 and 44 in the assay on S9 [4]; 11 and 26 in the assay on Salmonella typhimurium; 10 and 13 in the assay on S9 [5]. For the same compound, the Activity in the assay on S9 [6] was 18 and 17; with S9 [7], 19; in the assay on S9 [8], 11 and 8; in the assay with S9 [9] it was 15 and 10; with S9 [10], 24 and 14.

For the compound `CN(Cc1ccc(Cl)cc1)N=O`, the Activity in the assay on S9 [11] is 12 and 32; with S9 [12], 19; with S9 [13], 18 and 15; in the assay on S9 [14] it was 10; with S9 [15], 20 and 17; in the assay on S9 [16] it was 13 and 9. Moreover, the results for the Activity in the assay with S9 [17] and in the assay with S9 [8] were 913 and 13, respectively.

For the compound `CN(Cc1ccccc1)N=O`, the Activity was 23 and 58 in the assay with S9 [2]; 18 and 24 in the assay with S9 [3]; 17 and 44 in the assay on S9 [4]; 14 and 21 in the assay with S9 [5]; 18 and 24 with S9 [6]; 14 and 20 in the assay on S9 [8]. Moreover, the Activity is 15 and 24 in the assay with S9 [9]; 12 with S9 [10].

Regarding `CN(Cc1ccc(F)cc1)N=O`, the Activity in the assay on S9 [2] is 39; in the assay with S9 [18], 16; with S9 [3], 16 and 7; with S9 [19] it was 17; with S9 [5] it was 15 and 8; in the assay on S9 [6], 13 and 17. Also, the Activity was 14 and 6 in the assay with S9 [8]; 12 and 10 in the assay with S9 [9]; 13 and 8 in the assay with S9 [10]; 21 and 50 in the assay with S9 [20].

Consider `CN(Cc1ccc(C(=O)O)cc1)N=O`, for which the Activity in the assay with S9 [2] was 15 and 7; with S9 [18], 14 and 9; with S9 [3], 12 and 6; in the assay on S9 [4], 13 and 10; in the assay with Salmonella typhimurium, 8 and 5 and 10 and 7; with S9 [5] it was 12 and 8. Further, the Activity in the assay with S9 [6] is 6 and 4; with S9 [8], 11 and 6; in the assay on S9 [9], 13 and 6; in the assay with S9 [20], 10 and 8.

Regarding `CN(Cc1ccc(C#N)cc1)N=O`, the Activity is 26 and 19 in the assay on S9 [3]; 25 and 14 with S9 [5]; 29 and 45 with S9 [6]; 21 and 13 in the assay with S9 [8]; 29 with S9 [9]; 23 and 32 in the assay on S9 [10].

As to `CN(Cc1ccc([N+](=O)[O-])cc1)N=O`, the Activity is 18 and 15 with S9 [3]; 17 and 11 with S9 [5]; 13 and 27 in the assay on S9 [6]; 13 and 9 with S9 [8]; 14 and 11 in the assay on S9 [9]; 10 and 12 with S9 [10].
